Data from ChEMBL document CHEMBL1123142, “1,2,4-Triazolo[4,3-a]quinoxaline-1,4-diones as antiallergic agents” (J Med Chem, 1985).
Values joined by “and” are separate entries in the source; they are usually repeats but may differ in a detail not shown here. Equal entries are not always repeated.

Legend:
Rattus norvegicus [1] = species on record: Rattus norvegicus; assay: Concentration required to inhibit Antigen-induced release of Histamine from rat mast cells at 100 uM; assay type: functional; conditions: Mast cell
Rattus norvegicus [2] = assay: Percent inhibitory activity in rat passive cutaneous anaphylaxis test at a dose of 25 mg/kg administered perorally; assay type: functional; conditions: for inhibition in vivo at 25 mg/kg: Rattus norvegicus, po; for Inhibition: route oral, 25 mg/kg
In short: (§1)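 Rats immunized i.m. with ovalbumin plus aluminum hydroxide, plus B. pertussis i.p., gave IgE antiovalbumin serum. Naive male Sprague-Dawley rats were sensitized intradermally at dorsal sites (1:20), with 48 h latency. Compound was given orally in 1% methylcellulose, 10 min before i.v. challenge with 4 mg ovalbumin in 1% Evans blue. Blued wheal areas were read at 30 min. Groups of 4–8; mean ± SE, Student's t test.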

Rattus norvegicus [3] = species on record: Rattus norvegicus; assay: Concentration required to inhibit Antigen-induced release of Histamine from rat mast cells; assay type: functional, cell-based; conditions: read-out: I50
Rattus norvegicus [4] = assay: Effective dose against IgE-mediated cutaneous anaphylaxis in the rat after peroral administration; assay type: functional; conditions: po; in short: as §1
Rattus norvegicus [5] = assay: Percent inhibitory activity in rat passive cutaneous anaphylaxis test at a dose of 25 mg/kg, ip; assay type: functional; conditions: route intraperitoneal
Rattus norvegicus [6] = assay: Percent inhibitory activity in rat passive cutaneous anaphylaxis test at a dose of 10 mg/kg administered perorally; assay type: functional; conditions: route oral; in short: as §1
Rattus norvegicus [7] = assay: Effective dose against IgE-mediated cutaneous anaphylaxis in the rat after ip administration; assay type: functional

SMILES | IC50 (Rattus norvegicus [3]) [µM] | inhibition in vivo at 25 mg/kg (Rattus norvegicus [2]) [%] | other results
COC(=O)n1nc2c(=O)n(C)c3ccccc3n2c1=O | – | – | inhibition at 100 µM (Rattus norvegicus [1]): 30%
COc1ccc2c(c1)n(C)c(=O)c1nnc(O)n12 | 3 | 10 | –
Cc1ccc2c(c1)n(C)c(=O)c1nnc(O)n12 | 6 | 18 | –
Oc1nc2ccccc2n2c(O)nnc12 | – | 40 | inhibition at 100 µM (Rattus norvegicus [1]): 20%
CCCn1c(=O)c2nn(CC(=O)OCC)c(=O)n2c2ccc(Cl)cc21 | – | – | inhibition in vivo at 25 mg/kg (Rattus norvegicus [5]): 14%; inhibition at 100 µM (Rattus norvegicus [1]): 20%
COc1cc2c(c(Cl)c1OC)n(C)c(=O)c1nnc(O)n12 | 35 | 27 | –
Cn1c(=O)c2nnc(O)n2c2ccc(O)cc21 | – | 20 | inhibition at 100 µM (Rattus norvegicus [1]): 29%
C=CCn1nc2c(=O)n(CCC)c3cc(Cl)ccc3n2c1=O | – | – | inhibition at 100 µM (Rattus norvegicus [1]): 20%
CC(=O)c1ccc2c(c1)n(C)c(=O)c1nnc(O)n12 | 1 | 49 | –
Cc1cc2c(cc1C)n1c(O)nnc1c(=O)n2C | 12 | – | –
Cn1c(=O)c2nn(S(C)(=O)=O)c(=O)n2c2ccccc21 | – | 25 | inhibition at 100 µM (Rattus norvegicus [1]): 2%
Cc1cccc2c1n(C)c(=O)c1nnc(O)n12 | 17 | 35 | Inhibition (Rattus norvegicus [2]): 53%
Cn1c(=O)c2nnc(O)n2c2ccc(C(F)(F)F)cc21 | 1 | 52 | ED50 (Rattus norvegicus [4]): 12 mg/kg; Inhibition (Rattus norvegicus [2]): 69%
Cn1nc2c(=O)n(C)c3ccccc3n2c1=O | – | 0 | inhibition at 100 µM (Rattus norvegicus [1]): 30%
O=C([O-])c1cc(=O)c2c(OCC(O)COc3cccc4oc(C(=O)[O-])cc(=O)c34)cccc2o1.[Na+].[Na+] [CROMOLYN SODIUM] | – | – | ED50 (Rattus norvegicus [7]): 6 mg/kg

Second part, led by results:

IC50 (Rattus norvegicus [3]) [µM] | SMILES | inhibition in vivo at 25 mg/kg (Rattus norvegicus [2]) [%] | other results
0.4 | CCCn1c(=O)c2nnc(O)n2c2ccc(Cl)cc21 | 53 | ED50 (Rattus norvegicus [4]): 3 mg/kg
10 | Cn1c(=O)c2nnc(O)n2c2ccc(Cl)cc21 | 22 | ED50 (Rattus norvegicus [4]): > 125 mg/kg
43 | CC(=O)n1nc2c(=O)n(C)c3cc(C)c(C)cc3n2c1=O | 26 | –
0.4 | Cn1c(=O)c2nnc(O)n2c2cc(Cl)ccc21 | 42 | –
40 | Cn1c(=O)c2nnc(O)n2c2ccccc21 | 38 | ED50 (Rattus norvegicus [4]): 6 mg/kg; inhibition in vivo at 10 mg/kg (Rattus norvegicus [6]): 56%
1 | CCCn1c(=O)c2nn(C(=O)/C=C/c3ccccc3)c(=O)n2c2ccc(Cl)cc21 | 38 | ED50 (Rattus norvegicus [4]): > 100 mg/kg
25 | CC(=O)n1nc2c(=O)n(C)c3ccccc3n2c1=O | – | Inhibition (Rattus norvegicus [2]): 27% and 63%
0.1 | CCCn1c(=O)c2nn(C(C)=O)c(=O)n2c2ccc(Cl)cc21 | – | inhibition in vivo at 25 mg/kg (Rattus norvegicus [5]): 42%
1 | CCCn1c(=O)c2nn(C)c(=O)n2c2ccc(Cl)cc21 | – | ED50 (Rattus norvegicus [4]): > 100 mg/kg
10 | CC(=O)n1nc2c(=O)n(C(C)=O)c3ccccc3n2c1=O | 36 | –
8 | CCCn1c(=O)c2nnc(O)n2c2ccccc21 | 58 | ED50 (Rattus norvegicus [4]): 3 mg/kg; inhibition in vivo at 10 mg/kg (Rattus norvegicus [6]): 84%
